# Key:
# [1] = Metabolic stability in human liver microsomes assessed as compound remaining at 10 uM after 30 mins; type: ADME; details: read-out: Stability
# [2] = molecular target: Cytochrome P450 2D6 (Homo sapiens, UniProt P10635); experiment: Inhibition of CYP2D6 (unknown origin); type: ADME
# [3] = tested on: Rattus norvegicus; experiment: AUC (0 to infinity) in Sprague-Dawley rat at 2 mg/kg, iv by HPLC/MS/MS method; type: ADME, organism-based; set-up: dose 2 mg/kg, route intravenous, time infinity; details: in vivo
# Method in brief: (§1)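 Male Sprague Dawley rats, 3 per group, single dose: 2.0 mg/kg IV tail vein (0.4 mg/mL, 5 mL/kg; 3% DMA/45% PEG300/12% ethanol/40% sterile water) or 5.0 mg/kg oral gavage (0.5 mg/mL, 10 mL/kg; 2% Tween 80 in 0.9% saline). Plasma sampled pre-dose to 48 h, assayed by HPLC/MS/MS. Non-compartmental analysis; AUC by log/linear (IV) or linear up/log down trapezoidal (PO).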
# [4] = tested on: Rattus norvegicus; experiment: Cmax in Sprague-Dawley rat at 5 mg/kg, po qd administered for 7 days measured on day 7 post last dose by HPLC/MS/MS method; type: ADME, organism-based; set-up: dose 5 mg/kg, route oral; details: in vivo, 168 h
# Method in brief: (§2)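 Male Sprague Dawley rats (n=3) were dosed orally by gavage at 5 mg/kg (1.0 mg/mL) once daily on Days 1–7, with a vehicle group run in parallel. Plasma was taken pre-dose on Days 1–6, then pre-dose and at 0.25–48 h on Day 7, and analysed by HPLC/MS/MS. Non-compartmental PK; terminal half-life needed at least three non-zero points after Tmax.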
# [5] = Plasma concentration in Sprague-Dawley rat at 5 mg/kg, po qd administered for 7 days measured at 48 hrs post dose on day 7 by HPLC/MS/MS method; type: ADME, organism-based; method in brief: as §2
# [6] = tested on: Liver microsome; experiment: Intrinsic clearance in rat liver microsomes; type: ADME
# [7] = tested on: Rattus norvegicus; experiment: Elimination half life in Sprague-Dawley rat at 5 mg/kg, po measured on day 1 by HPLC/MS/MS method; type: ADME, organism-based; details: in vivo
# Method in brief: (§3)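 Male Sprague Dawley rats (n=3) were given one 5 mg/kg oral gavage dose (1.0 mg/mL) on Day 1 in 2% Tween 80 in 0.9% saline. Plasma was sampled pre-dose and at 0.25–48 h and measured by HPLC/MS/MS. Non-compartmental analysis: Cmax and Tmax taken directly from the data; half-life from terminal regression over at least three non-zero points after Tmax.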
# [8] = tested on: Rattus norvegicus; experiment: Elimination half life in Sprague-Dawley rat at 5 mg/kg, po qd administered for 7 days measured on day 7 post last dose by HPLC/MS/MS method; type: ADME, organism-based; details: in vivo, 168 h; method in brief: as §2
# [9] = tested on: Rattus norvegicus; experiment: Tmax in Sprague-Dawley rat at 5 mg/kg, po by HPLC/MS/MS method; type: ADME, organism-based; details: in vivo; method in brief: as §1
# [10] = tested on: Rattus norvegicus; experiment: AUClast in Sprague-Dawley rat at 5 mg/kg, po measured on day 1 by HPLC/MS/MS method; type: ADME, organism-based; set-up: dose 5 mg/kg, time 0 - last, route oral; details: in vivo; method in brief: as §3
# [11] = tested on: MDCK; experiment: Apparent permeability across apical to basolateral side in MDCK cells expressing MDR1; type: ADME, cell-based, Canis lupus familiaris; details: dog
# [12] = molecular target: Voltage-gated inwardly rectifying potassium channel KCNH2 (Homo sapiens, UniProt Q12809); experiment: Inhibition of human ERG expressed in HEK293 cells by patch clamp assay; type: cell-based
# [13] = tested on: Plasma; experiment: Initial plasma concentration in Sprague-Dawley rat at 2 mg/kg, iv by HPLC/MS/MS method; type: ADME, organism-based; details: in vivo; method in brief: as §1
# [14] = tested on: Rattus norvegicus; experiment: Tmax in Sprague-Dawley rat at 5 mg/kg, po measured on day 1 by HPLC/MS/MS method; type: ADME, organism-based; details: in vivo; method in brief: as §3
# [15] = Metabolic stability in rat liver microsomes assessed as compound remaining at 10 uM after 30 mins; type: ADME; details: read-out: Stability
# [16] = tested on: Liver; experiment: Intrinsic clearance in mouse liver microsomes; type: ADME
# [17] = molecular target: Cytochrome P450 2C19 (Homo sapiens, UniProt P33261); experiment: Inhibition of CYP2C19 (unknown origin); type: ADME
# [18] = tested on: Rattus norvegicus; experiment: Cmax in Sprague-Dawley rat at 5 mg/kg, po measured on day 1 by HPLC/MS/MS method; type: ADME, organism-based; set-up: dose 5 mg/kg, route oral; details: in vivo; method in brief: as §3
# [19] = tested on: Rattus norvegicus; experiment: Apparent terminal half life in Sprague-Dawley rat at 5 mg/kg, po by HPLC/MS/MS method; type: ADME, organism-based; details: in vivo; method in brief: as §1
# [20] = tested on: Rattus norvegicus; experiment: AUClast in Sprague-Dawley rat at 2 mg/kg, iv by HPLC/MS/MS method; type: ADME, organism-based; set-up: dose 2 mg/kg, time 0 - last, route intravenous; details: in vivo; method in brief: as §1
# [21] = molecular target: Cytochrome P450 3A4 (Homo sapiens, UniProt P08684); experiment: Inhibition of CYP3A4 (unknown origin); type: ADME
# [22] = tested on: Rattus norvegicus; experiment: Plasma clearance in Sprague-Dawley rat at 2 mg/kg, iv by HPLC/MS/MS method; type: ADME, organism-based; details: in vivo; method in brief: as §1
# [23] = Kinetic solubility in phosphate buffered saline at pH 7.4; type: physicochemical; details: buffer
# [24] = tested on: Rattus norvegicus; experiment: AUClast in Sprague-Dawley rat at 5 mg/kg, po by HPLC/MS/MS method; type: ADME, organism-based; set-up: dose 5 mg/kg, time 0 - last, route oral; details: in vivo; method in brief: as §1
# [25] = tested on: Rattus norvegicus; experiment: Cmax in Sprague-Dawley rat at 5 mg/kg, po by HPLC/MS/MS method; type: ADME, organism-based; set-up: dose 5 mg/kg, route oral; details: in vivo; method in brief: as §1
# [26] = tested on: Rattus norvegicus; experiment: AUClast in Sprague-Dawley rat at 5 mg/kg, po qd administered for 7 days measured on day 7 post last dose by HPLC/MS/MS method; type: ADME, organism-based; set-up: dose 5 mg/kg, route oral, time 0 - last; details: in vivo, 168 h; method in brief: as §2
# [27] = tested on: Rattus norvegicus; experiment: Tmax in Sprague-Dawley rat at 5 mg/kg, po qd administered for 7 days measured on day 7 post last dose by HPLC/MS/MS method; type: ADME, organism-based; details: in vivo, 168 h; method in brief: as §2
# [28] = tested on: Rattus norvegicus; experiment: Decrease in RBP4 level in Sprague-Dawley rat plasma at 5 mg/kg, po relative to vehicle-treated control; type: functional; set-up: scale not given: the % may be the effect or the level left
# Method in brief: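 Male Sprague-Dawley rats were dosed by oral gavage at 10 mL/kg, with 2% Tween 80 in 0.9% saline as vehicle, […]. A vehicle-dosed group served as control. Whole blood was clotted for 30 min at room temperature, then centrifuged at 2000g for 15 min at 4°C to give serum. Serum RBP4 was measured by dual ELISA.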
# [29] = Plasma concentration in Sprague-Dawley rat at 5 mg/kg, po qd administered for 7 days measured on day 7 prior to administration of last dose by HPLC/MS/MS method; type: ADME, organism-based; method in brief: as §2
# [30] = Intrinsic clearance in cynomolgus monkey liver microsomes; type: ADME, Macaca fascicularis
# [31] = tested on: MDCK; experiment: Apparent permeability across basolateral to apical side in MDCK cells expressing MDR1; type: ADME, cell-based, Canis lupus familiaris; details: dog
# [32] = tested on: Plasma; experiment: Protein binding in rat plasma; type: ADME, cell-free
# [33] = molecular target: T1, Nuclear receptor subfamily 1 group I member 2 (Homo sapiens, UniProt O75469); experiment: Activation of human PXR; type: ADME
# T1 sequence (O75469 whole entry): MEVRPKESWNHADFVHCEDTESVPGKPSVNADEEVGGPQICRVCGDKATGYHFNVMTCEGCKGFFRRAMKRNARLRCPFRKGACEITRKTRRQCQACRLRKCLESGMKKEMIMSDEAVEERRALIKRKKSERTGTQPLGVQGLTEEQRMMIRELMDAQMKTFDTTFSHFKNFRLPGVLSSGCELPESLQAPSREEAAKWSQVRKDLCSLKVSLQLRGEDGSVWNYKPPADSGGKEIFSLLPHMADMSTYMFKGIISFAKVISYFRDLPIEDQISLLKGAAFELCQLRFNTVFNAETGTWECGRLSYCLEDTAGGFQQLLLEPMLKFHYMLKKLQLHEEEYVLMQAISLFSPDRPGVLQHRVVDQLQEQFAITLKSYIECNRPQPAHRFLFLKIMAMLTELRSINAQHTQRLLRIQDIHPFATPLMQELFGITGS
# [34] = tested on: Rattus norvegicus; experiment: Volume of distribution at steady state in Sprague-Dawley rat at 2 mg/kg, iv by HPLC/MS/MS method; type: ADME, organism-based; details: in vivo; method in brief: as §1
# [35] = molecular target: Cytochrome P450 2C9 (Homo sapiens, UniProt P11712); experiment: Inhibition of CYP2C9 (unknown origin)
# [36] = tested on: Rattus norvegicus; experiment: Apparent terminal half life in Sprague-Dawley rat at 2 mg/kg, iv by HPLC/MS/MS method; type: ADME, organism-based; details: in vivo; method in brief: as §1
# [37] = tested on: Rattus norvegicus; experiment: AUC (0 to infinity) in Sprague-Dawley rat at 5 mg/kg, po by HPLC/MS/MS method; type: ADME, organism-based; set-up: dose 5 mg/kg, time infinity, route oral; details: in vivo; method in brief: as §1
# [38] = Plasma concentration in Sprague-Dawley rat at 5 mg/kg, po measured at 48 hrs post dose on day 1 by HPLC/MS/MS method; type: ADME, organism-based; method in brief: as §3
# [39] = tested on: Rattus norvegicus; experiment: Oral bioavailability in Sprague-Dawley rat at 5 mg/kg by HPLC/MS/MS method; type: ADME, organism-based; details: in vivo; method in brief: as §1
# [40] = tested on: Rattus norvegicus; experiment: Decrease in RBP4 level in Sprague-Dawley rat plasma at 5 mg/kg, po qd administered for 7 days measured on day 7 post last dose relative to vehicle-treated control; type: functional; set-up: scale not given: the % may be the effect or the level left
# Method in brief: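 Male Sprague Dawley rats received 5 mg/kg or vehicle by oral gavage once daily for 7 days, 3 per group. Whole blood clotted 30 min at room temperature, then was centrifuged at 2000g for 15 min at 4°C. Serum RBP4 was measured by dual ELISA kit per the manufacturer's instructions.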
# [41] = tested on: Liver microsome; experiment: Intrinsic clearance in human liver microsomes; type: ADME
# [42] = Plasma concentration in Sprague-Dawley rat at 5 mg/kg, po qd administered for 7 days measured at 4 hrs post dose on day 7 by HPLC/MS/MS method; type: ADME, organism-based; method in brief: as §2
# Cytochrome P450 3A4, sequence (P08684 whole entry): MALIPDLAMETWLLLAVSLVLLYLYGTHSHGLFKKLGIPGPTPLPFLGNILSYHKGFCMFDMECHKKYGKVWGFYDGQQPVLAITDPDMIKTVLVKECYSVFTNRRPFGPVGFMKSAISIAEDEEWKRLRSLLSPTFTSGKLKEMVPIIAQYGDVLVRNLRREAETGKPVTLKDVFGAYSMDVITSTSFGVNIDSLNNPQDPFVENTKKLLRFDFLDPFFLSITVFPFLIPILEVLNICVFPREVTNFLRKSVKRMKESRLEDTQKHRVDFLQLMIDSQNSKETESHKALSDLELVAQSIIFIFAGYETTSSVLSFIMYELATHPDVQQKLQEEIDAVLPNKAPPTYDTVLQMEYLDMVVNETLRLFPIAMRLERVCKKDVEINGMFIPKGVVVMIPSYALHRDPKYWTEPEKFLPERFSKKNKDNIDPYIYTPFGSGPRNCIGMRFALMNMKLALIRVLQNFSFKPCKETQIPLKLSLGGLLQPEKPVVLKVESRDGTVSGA
# Voltage-gated inwardly rectifying potassium channel KCNH2, sequence (Q12809 whole entry): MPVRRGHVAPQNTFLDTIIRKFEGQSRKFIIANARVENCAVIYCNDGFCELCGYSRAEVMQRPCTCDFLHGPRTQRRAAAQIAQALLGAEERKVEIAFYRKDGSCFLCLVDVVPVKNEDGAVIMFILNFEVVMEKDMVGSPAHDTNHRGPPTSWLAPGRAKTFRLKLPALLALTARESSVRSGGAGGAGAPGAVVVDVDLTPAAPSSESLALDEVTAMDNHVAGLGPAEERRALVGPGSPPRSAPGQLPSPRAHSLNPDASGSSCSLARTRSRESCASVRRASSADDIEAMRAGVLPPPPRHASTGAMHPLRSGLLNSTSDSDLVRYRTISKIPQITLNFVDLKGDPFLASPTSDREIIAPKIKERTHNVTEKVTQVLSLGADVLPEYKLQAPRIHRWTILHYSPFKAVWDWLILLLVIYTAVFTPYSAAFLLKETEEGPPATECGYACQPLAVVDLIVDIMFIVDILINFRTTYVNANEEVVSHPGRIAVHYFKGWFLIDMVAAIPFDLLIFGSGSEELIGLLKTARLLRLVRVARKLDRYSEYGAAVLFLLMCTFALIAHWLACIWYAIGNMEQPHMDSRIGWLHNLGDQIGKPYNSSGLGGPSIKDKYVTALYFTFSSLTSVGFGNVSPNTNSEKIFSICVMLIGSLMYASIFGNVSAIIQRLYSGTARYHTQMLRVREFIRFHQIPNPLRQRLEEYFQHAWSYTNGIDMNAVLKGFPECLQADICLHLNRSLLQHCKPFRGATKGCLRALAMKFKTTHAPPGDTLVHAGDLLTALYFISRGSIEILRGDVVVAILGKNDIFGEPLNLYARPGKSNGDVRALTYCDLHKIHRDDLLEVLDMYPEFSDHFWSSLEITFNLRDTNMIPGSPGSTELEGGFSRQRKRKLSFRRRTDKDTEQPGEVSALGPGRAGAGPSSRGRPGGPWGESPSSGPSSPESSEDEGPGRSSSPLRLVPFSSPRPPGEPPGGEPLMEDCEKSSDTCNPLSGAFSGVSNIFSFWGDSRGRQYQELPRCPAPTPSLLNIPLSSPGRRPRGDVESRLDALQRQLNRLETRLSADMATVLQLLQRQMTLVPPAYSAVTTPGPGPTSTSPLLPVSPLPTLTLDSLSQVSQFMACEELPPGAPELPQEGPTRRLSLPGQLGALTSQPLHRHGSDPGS
# Cytochrome P450 2C9, sequence (P11712 whole entry): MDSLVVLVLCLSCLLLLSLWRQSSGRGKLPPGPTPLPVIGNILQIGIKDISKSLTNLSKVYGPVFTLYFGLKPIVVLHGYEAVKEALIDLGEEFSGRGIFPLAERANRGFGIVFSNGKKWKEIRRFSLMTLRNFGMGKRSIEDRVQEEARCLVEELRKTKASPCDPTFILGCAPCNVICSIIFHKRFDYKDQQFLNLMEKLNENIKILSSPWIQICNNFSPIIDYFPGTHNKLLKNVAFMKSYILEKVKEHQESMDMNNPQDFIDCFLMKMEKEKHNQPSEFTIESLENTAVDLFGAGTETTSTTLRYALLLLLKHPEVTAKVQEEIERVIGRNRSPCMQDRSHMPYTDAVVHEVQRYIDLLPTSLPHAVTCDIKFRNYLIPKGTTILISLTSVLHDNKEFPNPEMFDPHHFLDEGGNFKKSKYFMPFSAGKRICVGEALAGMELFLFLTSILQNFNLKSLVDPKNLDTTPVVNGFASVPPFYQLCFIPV
# Cytochrome P450 2D6, sequence (P10635 whole entry): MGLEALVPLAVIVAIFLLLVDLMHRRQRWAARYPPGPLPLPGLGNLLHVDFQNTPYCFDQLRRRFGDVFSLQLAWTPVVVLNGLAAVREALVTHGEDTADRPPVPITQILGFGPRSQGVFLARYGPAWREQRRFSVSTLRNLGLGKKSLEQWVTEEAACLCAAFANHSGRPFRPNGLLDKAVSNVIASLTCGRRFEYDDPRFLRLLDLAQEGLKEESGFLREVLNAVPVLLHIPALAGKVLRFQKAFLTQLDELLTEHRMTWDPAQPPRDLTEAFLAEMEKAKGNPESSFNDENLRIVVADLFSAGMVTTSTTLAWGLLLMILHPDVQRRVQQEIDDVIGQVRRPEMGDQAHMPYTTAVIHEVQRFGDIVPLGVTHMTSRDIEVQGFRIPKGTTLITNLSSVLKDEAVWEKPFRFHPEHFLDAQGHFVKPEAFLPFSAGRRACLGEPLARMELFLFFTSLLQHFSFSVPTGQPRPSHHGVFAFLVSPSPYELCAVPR
# Cytochrome P450 2C19, sequence (P33261 whole entry): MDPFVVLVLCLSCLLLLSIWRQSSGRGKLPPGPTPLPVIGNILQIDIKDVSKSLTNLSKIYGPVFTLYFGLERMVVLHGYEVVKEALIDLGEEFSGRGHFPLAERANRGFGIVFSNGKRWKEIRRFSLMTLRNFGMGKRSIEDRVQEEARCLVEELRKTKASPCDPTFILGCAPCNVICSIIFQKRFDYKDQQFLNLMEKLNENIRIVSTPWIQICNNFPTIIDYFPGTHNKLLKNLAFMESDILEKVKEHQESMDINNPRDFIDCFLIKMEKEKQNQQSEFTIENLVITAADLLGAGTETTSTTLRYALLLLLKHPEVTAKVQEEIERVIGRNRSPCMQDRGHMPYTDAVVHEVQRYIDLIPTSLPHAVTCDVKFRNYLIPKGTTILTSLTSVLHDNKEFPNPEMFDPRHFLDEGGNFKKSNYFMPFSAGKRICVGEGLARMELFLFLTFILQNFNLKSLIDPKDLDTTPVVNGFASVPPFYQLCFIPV
smiles,measurement,setting,value
Cc1cc(C(=O)O)nc(N2C[C@H]3C[C@@H](c4ccccc4C(F)(F)F)C[C@H]3C2)n1,"remaining at 0.5 h, 10 µM",[1],94%
same,IC50,[2],> 34 µM
same,AUC,[3],1017 µM·h
same,Cmax,[4],183 µM
same,concentration at 48 h,[5],97.1 µM
same,CLH,[6],< 0.7 microL/ml/min
same,beta t1/2,[7],31.9 h
same,beta t1/2,[8],49.4 h
same,Tmax,[9],2.67 h
same,AUClast,[10],1695 µM·h
same,Papp,[11],74.7 ×10⁻⁶ cm/s
same,IC50,[12],> 30 µM
same,C0,[13],58.6 µM
same,Tmax,[14],2.75 h
same,"remaining at 0.5 h, 10 µM",[15],93%
same,CLH,[16],< 0.7 microL/ml/min
same,IC50,[17],> 34 µM
same,Cmax,[18],66.5 µM
same,betat1/2(app),[19],38.8 h
same,AUClast,[20],795 µM·h
same,IC50,[21],> 34 µM
same,CL,[22],5.06 mL/h/kg
same,Kinetic_solubility,[23],> 100 µM
same,AUClast,[24],2011 µM·h
same,Cmax,[25],62.2 µM
same,AUClast,[26],6380 ng·h/mL
same,Tmax,[27],2.17 h
same,Activity,[28],85%
same,concentration at 168 h,[29],148 µM
same,CLH,[30],0.7 microL/ml/min
same,Papp,[31],82.2 ×10⁻⁶ cm/s
same,PPB,[32],99.4%
same,Activity,[33],Not Active
same,Vdss,[34],0.156 L/kg
same,IC50,[35],> 34 µM
same,betat1/2(app),[36],22 h
same,AUC,[37],3636 µM·h
same,concentration at 48 h,[38],20 µM
same,F,[39],143%
same,Activity,[40],95%
same,CLH,[41],< 0.7 microL/ml/min
same,concentration at 4 h,[42],179 µM
